Results taken from article PMC5525105 (ACS Chemical Biology, 2017).

T1: rGBA (Homo sapiens, UniProt P04062, R534H)
T1 sequence (P04062 40-536 R534H): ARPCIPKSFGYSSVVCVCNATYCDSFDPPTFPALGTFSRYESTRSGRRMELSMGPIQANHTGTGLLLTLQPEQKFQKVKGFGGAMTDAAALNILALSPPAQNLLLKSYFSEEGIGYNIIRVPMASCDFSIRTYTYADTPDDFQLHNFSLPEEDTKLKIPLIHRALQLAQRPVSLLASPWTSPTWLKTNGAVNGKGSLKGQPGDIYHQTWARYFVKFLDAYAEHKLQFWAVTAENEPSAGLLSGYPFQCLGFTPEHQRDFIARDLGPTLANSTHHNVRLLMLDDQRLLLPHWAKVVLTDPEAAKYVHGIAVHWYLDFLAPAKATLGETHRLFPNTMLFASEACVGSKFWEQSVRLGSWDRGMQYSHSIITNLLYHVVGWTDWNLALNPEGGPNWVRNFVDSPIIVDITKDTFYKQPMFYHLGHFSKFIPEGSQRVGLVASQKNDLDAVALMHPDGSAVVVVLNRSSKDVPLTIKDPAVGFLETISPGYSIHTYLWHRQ

T2: wild-type GBA (Homo sapiens, UniProt P04062)
T2 sequence (P04062 40-536): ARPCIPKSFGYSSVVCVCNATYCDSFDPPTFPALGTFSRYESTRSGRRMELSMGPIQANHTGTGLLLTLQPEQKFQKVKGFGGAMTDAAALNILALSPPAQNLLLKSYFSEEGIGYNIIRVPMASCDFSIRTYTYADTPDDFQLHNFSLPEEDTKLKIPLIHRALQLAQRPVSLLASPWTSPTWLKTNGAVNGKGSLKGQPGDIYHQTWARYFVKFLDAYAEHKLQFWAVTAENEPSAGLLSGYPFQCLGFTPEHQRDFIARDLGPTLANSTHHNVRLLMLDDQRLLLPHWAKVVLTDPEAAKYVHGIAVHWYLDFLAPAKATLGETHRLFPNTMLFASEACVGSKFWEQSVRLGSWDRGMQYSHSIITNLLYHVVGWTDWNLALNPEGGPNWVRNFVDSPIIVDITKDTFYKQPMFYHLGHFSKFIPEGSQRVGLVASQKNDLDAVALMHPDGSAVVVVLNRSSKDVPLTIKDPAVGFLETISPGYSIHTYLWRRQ


What was measured:
[1] = target: T1, rGBA; assay: Thermal stability of rGBA by tryptophan fluorescence decay; assay type: binding
[2] = system: wild-type and N370S GBA; assay: In situ treatment of fibroblasts with IFG 1 or fluoro 3 for 12 days; assay type: cell-based, human; settings: wild-type and homozygous N370S GBA fibroblasts
[3] = system: GBA L444P mutant; settings: mice, oral administration; cited from earlier work
[4] = target: T1, rGBA; assay: Limited proteolysis of rGBA with trypsin; settings: for rGBA remaining intact after tryptic digestion: 90 min of incubation with trypsin
[5] = system: GBA; settings: neutral pH; cited from earlier work
[6] = target: T2, wild-type GBA; assay: In situ stabilization of GBA in wild-type fibroblasts; assay type: cell-based; settings: wild-type cells, 100 nM ABP 5 or 100 μM leupeptin, up to 12 days
Procedure, shortened: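 Confluent wild-type skin fibroblasts were cultured 0–12 days with 100 nM red β-epoxide probe, 100 μM leupeptin, or both, with medium refreshed […]. Lysates were made in pH 6.5 phosphate/Triton with protease inhibitors. Without in situ probe, 10 μg protein was labeled 1 h at 37 °C with 100 nM green probe at pH 5.2. Analysis was SDS-PAGE fluorescence, Coomassie staining and anti-GBA (8E4) western blot, then densitometry.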

[7] = target: T1, rGBA; assay: Tryptophan emission fluorescence spectra of rGBA; settings: λEX 295 nm, pH 7.4, free or in complex with inhibitor
[8] = Time-dependent decay of rGBA activity at 37 °C; assay type: physicochemical
[9] = Thermal unfolding of free rGBA by circular dichroism; assay type: physicochemical; settings: circular dichroism 222 nm

Molecule	increase of Tm of rGBA ([1]; pH 5.2, saturating inhibitor concentration)	concentration at which stabilizing effect became evident [2]	concentration of maximal stabilizing effect ([2]; highest concentration tested) [µM]	increase of GBA L444P mutant activity [3]	rGBA remaining intact after tryptic digestion [4] [%]	increase in thermal stability of GBA [5] [°C]	stabilization of GBA [6]	Tm of rGBA ([1]; pH 5.2, no inhibitor) [°C]	maximum emission of rGBA tryptophan fluorescence [7] [nm]	activity of rGBA over time ([8]; pH 5.2, 37 °C)	half-life of rGBA activity ([8]; pH 7.4, 37 °C, residual activity measured at pH 5.2) [min]	sensitivity of rGBA to tryptic digestion over 90 min ([4]; pH 5.2, trypsin/rGBA 1/10 (w/w))	rGBA degraded by trypsin within 60 min ([4]; pH 7.4, trypsin/rGBA 1/10 (w/w))	apparent Tm ([9]; pH 5.2) [°C]	apparent Tm ([9]; pH 7.4) [°C]
OC[C@H]1CNC[C@@H](O)[C@@H]1O [IFG 1, isofagomine]	+5.6 °C	greater than 10 μM	100	up to 5 fold	50	8.7									
CC(=O)N[C@@H](CC(C)C)C(=O)N[C@@H](CC(C)C)C(=O)N[C@H](C=O)CCCNC(=N)N [leupeptin]							about 3 fold								
rGBA: purified recombinant glucocerebrosidase (imiglucerase) from Genzyme (protein, UniProt P04062 40-536, looked up, variant R495H, imiglucerase) Lysosomal acid …: ARPCIPKSFGYSSVVCVCNATYCDSFDPPTFPALGTFSRYESTRSGRRMELSMGPIQANHTGTGLLLTLQPEQKFQKVKGFGGAMTDAAALNILALSPPAQNLLLKSYFSEEGIGYNIIRVPMASCDFSIRTYTYADTPDDFQLHNFSLPEEDTKLKIPLIHRALQLAQRPVSLLASPWTSPTWLKTNGAVNGKGSLKGQPGDIYHQTWARYFVKFLDAYAEHKLQFWAVTAENEPSAGLLSGYPFQCLGFTPEHQRDFIARDLGPTLANSTHHNVRLLMLDDQRLLLPHWAKVVLTDPEAAKYVHGIAVHWYLDFLAPAKATLGETHRLFPNTMLFASEACVGSKFWEQSVRLGSWDRGMQYSHSIITNLLYHVVGWTDWNLALNPEGGPNWVRNFVDSPIIVDITKDTFYKQPMFYHLGHFSKFIPEGSQRVGLVASQKNDLDAVALMHPDGSAVVVVLNRSSKDVPLTIKDPAVGFLETISPGYSIHTYLWHRQ					~10			55.2	336.5	preserved	30	shows resistance to tryptic digestion	about 40%	61	57
